Structures are written as SMILES. pIC50: −log10 of the molar value. Activity calls are given as the source filed them. No cut-off for these calls is given here. Some results are limits rather than exact numbers.

Series [1] can be described thus: Selectivity index, ratio of >90% maximum non-toxic concentration for BALB/c mouse splenocyte to IC50 for Trypanosoma cruzi Y strain trypomastigotes. Format: toxicity. Conditions: splenocytes, read-out: Selectivity Index. The essentials: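 SI computed as highest non-toxic splenocyte concentration (>90% 3H-thymidine incorporation, 24 h) divided by trypomastigote IC50 (24 h, Neubauer motility count).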

The target in series [2] is Cruzipain (Trypanosoma cruzi) (UniProt P25779). Briefly: Inhibition of recombinant Trypanosoma cruzi cruzain at 200 uM using Z-FR-AMC as substrate and measured at 12 sec interval for 5 mins by fluorimetric analysis relative to control. The essentials:
(§1)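 Cruzain (1 nM) in 0.1 M sodium acetate pH 5.5, 0.01% Triton X-100, 1 mM β-mercaptoethanol, substrate Z-FR-AMC, no pre-incubation. Fluorescence read at 25 °C every 12 s for 5 min; rates from initial velocities versus DMSO control. Screened at 300, 200 or 100 (solubility-limited). Where inhibition exceeded 80%, IC50 came from seven concentrations by four-parameter variable-slope regression. At least two independent experiments, each in triplicate.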

In series [3] the test system is Trypanosoma cruzi. Briefly: Antiparasitic activity against Trypanosoma cruzi Y strain trypomastigotes assessed as reduction in parasite viability after 24 hrs by Neubauer chamber counting method. The format is functional, organism-based. The method in brief:
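Y strain trypomastigotes collected from Vero cell supernatant, plated at 4 × 10^5 per well, treated in triplicate for 24 h at 37 °C, 5% CO2; benznidazole positive control. Motile (viable) parasites counted in Neubauer chamber, untreated wells = 100%. IC50 by nonlinear regression from at least seven concentrations.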

The nature of series [4]: Cytotoxicity against BALB/c mouse splenocyte incubated for 24 hrs by [3H]-thymidine incorporation based counter beta irradiation method. Format: cell-based. As to conditions: splenocytes. The method in brief: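 BALB/c splenocytes, 5 × 10^6 cells/well in RPMI-1640 + 10% inactivated FBS. Compounds from 10 mg/mL DMSO stock, serially diluted to […] (units as printed), in triplicate. Saponin 0.1 mg/mL positive control; medium + DMSO negative (=100%). 3H-thymidine 1.0 added, 24 h at 37 °C, 5% CO2, beta counting; highest concentration giving >90% incorporation taken as non-toxic.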
Background: Dividing cells build labelled thymidine or BrdU into new DNA.

Series [5] deals with Trypanosoma cruzi. Briefly: Induction of cytoplasmic vacuolization, irreversible lesions and changes in parasitic morphology in Trypanosoma cruzi trypomastigotes after 24 hrs by TEM analysis. Conditions: dose 3.4-6.8 µM. Format: functional. The essentials: (§2)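 Trypomastigotes cultured 24 h in RPMI 1640 pH 7.5 with 20 mM HEPES, 10% FBS, penicillin/streptomycin plus compound at 3.4 and 6.8. Parasites washed in PBS and fixed in 2.5% glutaraldehyde/4% formaldehyde in 0.1 M cacodylate pH 6.8, then postfixed in 2% OsO4. SEM samples were ethanol-dehydrated, critical-point dried and gold-coated. TEM samples were acetone-dehydrated, epon-embedded and stained with uranyl acetate/lead citrate. Untreated controls were included.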

Series [6] has as its system Trypanosoma cruzi. Briefly: Induction of morphological changes in Trypanosoma cruzi trypomastigotes assessed as contortion of parasite body with presence of blebs in flagellum and parasite body at 3.4 uM after 24 hrs by SEM analysis. Format: functional, organism-based. The essentials: as §2
Series [7] has as its target Cruzipain (Trypanosoma cruzi) (UniProt P25779). Briefly: Inhibition of recombinant Trypanosoma cruzi cruzain at 300 uM using Z-FR-AMC as substrate and measured at 12 sec interval for 5 mins by fluorimetric analysis relative to control. The essentials:
as §1

Series [8] concerns Trypanosoma cruzi. Briefly: Induction of morphological changes in Trypanosoma cruzi trypomastigotes assessed as membrane projections at 3.4 uM after 24 hrs by TEM analysis. The format is functional, organism-based. The method in brief: as §2
For series [9], the system named is Trypanosoma cruzi. Briefly: Induction of morphological changes in Trypanosoma cruzi trypomastigotes assessed as formation of membrane blebs at 3.4 to 6.8 uM after 24 hrs by TEM analysis. Conditions: dose 3.4-6.8 µM. The format is functional, organism-based. The essentials:
as §2

Series [10] relates to Trypanosoma cruzi. Briefly: Induction of morphological changes in Trypanosoma cruzi trypomastigotes assessed as cytoplasmic vacuolization at 6.8 uM after 24 hrs by TEM analysis. Format: functional, organism-based. The essentials:
as §2

The test system of series [11] is Trypanosoma cruzi. Briefly: Induction of morphological changes in Trypanosoma cruzi trypomastigotes assessed as alteration in reservosomes at 3.4 to 6.8 uM after 24 hrs by TEM analysis. Format: functional, organism-based. As to conditions: dose 3.4-6.8 µM. The method in brief:
as §2

The subject of series [12] is Trypanosoma cruzi. Briefly: Induction of morphological changes in Trypanosoma cruzi trypomastigotes assessed as mitochondrial swelling at 3.4 to 6.8 uM after 24 hrs by TEM analysis. Format: functional, organism-based. As to conditions: dose 3.4-6.8 µM. The essentials:
as §2

For series [13], the system named is Trypanosoma cruzi. Briefly: Induction of morphological changes in Trypanosoma cruzi trypomastigotes assessed as abnormal chromatin condensation at 3.4 to 6.8 uM after 24 hrs by TEM analysis. The format is functional, organism-based. As to conditions: dose 3.4-6.8 µM. The essentials: as §2
The subject of series [14] is Trypanosoma cruzi. Briefly: Induction of morphological changes in Trypanosoma cruzi trypomastigotes assessed as contortion of parasite body and alteration in morphology and size of flagellum at 6.8 uM after 24 hrs by SEM analysis. Format: functional, organism-based. The method in brief: as §2
For series [15], the target named is Cruzipain (Trypanosoma cruzi, UniProt P25779). Briefly: Inhibition of recombinant Trypanosoma cruzi cruzain using Z-FR-AMC as substrate and measured at 12 sec interval for 5 mins by fluorimetric analysis. The method in brief: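 Cruzain (1 nM) in 0.1 M sodium acetate pH 5.5, 0.01% Triton X-100, 1 mM β-mercaptoethanol, substrate Z-FR-AMC, no pre-incubation. Fluorescence read at 25 °C every 12 s for 5 min; rates from initial velocities versus DMSO control. Screened at 300, 200 or 100 (solubility-limited). At least two independent experiments, each in triplicate.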
Sequence of Cruzipain (P25779 whole entry): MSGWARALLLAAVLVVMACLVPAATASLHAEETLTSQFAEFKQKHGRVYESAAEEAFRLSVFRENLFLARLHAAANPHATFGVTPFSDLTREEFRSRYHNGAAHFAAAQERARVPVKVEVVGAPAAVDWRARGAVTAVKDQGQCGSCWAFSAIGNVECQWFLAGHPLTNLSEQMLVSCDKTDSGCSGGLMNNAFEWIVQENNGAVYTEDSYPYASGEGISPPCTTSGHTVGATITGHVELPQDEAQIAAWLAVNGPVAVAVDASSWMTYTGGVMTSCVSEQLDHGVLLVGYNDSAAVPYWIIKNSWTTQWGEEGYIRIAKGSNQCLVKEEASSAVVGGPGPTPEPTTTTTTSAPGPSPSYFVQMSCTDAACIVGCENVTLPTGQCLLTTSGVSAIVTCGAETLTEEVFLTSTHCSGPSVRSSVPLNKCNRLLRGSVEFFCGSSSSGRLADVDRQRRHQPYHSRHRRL

Sequence of Cruzipain (Trypanosoma cruzi) (P25779 123-467 limits assumed): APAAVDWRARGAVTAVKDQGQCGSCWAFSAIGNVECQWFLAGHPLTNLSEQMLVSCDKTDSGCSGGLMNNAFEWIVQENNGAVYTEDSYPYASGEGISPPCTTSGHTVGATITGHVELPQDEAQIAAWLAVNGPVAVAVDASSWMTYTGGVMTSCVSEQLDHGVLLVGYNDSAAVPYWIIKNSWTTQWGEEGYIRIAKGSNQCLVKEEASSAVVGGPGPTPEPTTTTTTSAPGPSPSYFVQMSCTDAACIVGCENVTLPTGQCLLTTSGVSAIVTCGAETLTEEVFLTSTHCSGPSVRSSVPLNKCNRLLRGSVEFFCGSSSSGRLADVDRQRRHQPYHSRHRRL

`O=C(Cn1ccnc1[N+](=O)[O-])NCc1ccccc1` [BENZNIDAZOLE]: the selectivity ratio in series [1] amounted to 15.4.
On to `CC/C(=N\N=C(/S)Nc1ccccc1)c1cccc(Br)c1`, for which, in [2], the inhibition turned out to be 49.5%. In addition, the pIC50 in series [3] was 4.88. The MNTC at 24 h in [4] was 138 µM. For the same molecule, in series [1], the selectivity ratio amounted to 10.4.
`CC/C(=N\Nc1nc(-c2ccc(OC)cc2)cs1)c1cccc(Br)c1`: in series [5], the Activity result is “Dose-dependent effect”. Further, the outcome in series [6], in series [8], in series [9], in [10], in series [11] and in [12] was Active. The result in [13] and in [14] was Active. The inhibition in series [7] stood at 72%. Besides, the pIC50 in series [3] is 5.42. The molecule further returned an MNTC at 24 h in series [4] of 120 µM. In addition, the selectivity ratio in series [1] was determined as 31.3.
Turning to `CC/C(=N\NC(N)=S)c1cccc(Br)c1`, in series [3], the pIC50 was 5.62. The molecule also displayed an MNTC at 24 h in [4] of 34.9 µM.
In the case of `CC/C(=N\Nc1nc(-c2ccc([N+](=O)[O-])cc2)cs1)c1cccc(Br)c1`, the inhibition in series [7] is 68.9%. For the same molecule, the pIC50 in [3] is 4.22. Besides, in series [4], the MNTC at 24 h was > 232 µM. The selectivity ratio in [1] is > 3.9.
For the molecule `CC/C(=N\Nc1nc(-c2ccc3ccccc3c2)cs1)c1cccc(Br)c1`, the pIC50 is 5.02 in [15] and 4.29 in series [3]. Further, the inhibition in series [7] turned out to be 88.2%. Moreover, the MNTC at 24 h in series [4] is > 229 µM. Further, the selectivity ratio in series [1] was > 4.5.
For `CC/C(=N\N=c1/scc(-c2ccccc2)n1-c1ccccc1)c1cccc(Br)c1`, the pIC50 in series [3] is 4.27. For the same molecule, the MNTC at 24 h in series [4] worked out at 50.8 µM. For the same molecule, the selectivity ratio in series [1] turned out to be 0.9.
Regarding `CC/C(=N\Nc1nc(-c2ccc(C)cc2)cs1)c1cccc(Br)c1`, the pIC50 in series [15] was 4.72; in series [3], 4.78. Further, the inhibition in [7] turned out to be 97.7%. Moreover, the MNTC at 24 h in series [4] stood at 125 µM. The selectivity ratio in series [1] was 7.5.
For `CC/C(=N\Nc1nc(-c2ccccc2)cs1)c1cccc(Br)c1`, the pIC50 in series [15] is 4.35; in series [3] it was 5.26. Moreover, the inhibition in [7] is 80.7%. For the same molecule, in [4], the MNTC at 24 h was 64.7 µM. Also, in [1], the selectivity ratio amounted to 11.7.
In the case of `CC/C(=N\N=C(/S)NC)c1cccc(Br)c1`, in series [2], the inhibition was determined as 11.7%. In addition, the pIC50 in series [3] is 4.44. Further, the MNTC at 24 h in series [4] is 33.3 µM. The selectivity ratio in series [1] is 0.9.
As to `CC/C(=N\Nc1nc(-c2ccc(Cl)c(Cl)c2)cs1)c1cccc(Br)c1`, the pIC50 in series [15] is 4.95; in series [3], 3.89. Further, the inhibition in series [7] was found to be 86.8%. Further, the MNTC at 24 h in series [4] came out at 54.9 µM. Moreover, the selectivity ratio in series [1] was determined as 0.4.
In the case of `CC/C(=N\N=c1/scc(-c2ccc(OC)cc2)n1C)c1cccc(Br)c1`, the inhibition in series [2] was determined as 33.1%. Besides, the pIC50 in series [3] is 4.12. This molecule also returned an MNTC at 24 h in series [4] of 58.1 µM. Also, the selectivity ratio in [1] was 0.7.
Take `CC/C(=N\Nc1nc(-c2ccc(Cl)cc2)cs1)c1cccc(Br)c1`: the pIC50 in [15] was 4.49; in [3], 3.85. Further, in series [7], the inhibition worked out at 90.4%. The molecule also registered an MNTC at 24 h in series [4] of 119 µM. Also, the selectivity ratio in [1] worked out at 0.8.
The corresponding values for `CC/C(=N\Nc1nc(-c2cccc([N+](=O)[O-])c2)cs1)c1cccc(Br)c1` are 4.84, 4.82, 85.3%, 23.2 µM and 1.5.
Regarding `CC/C(=N\Nc1nc(-c2ccc(-c3ccccc3)cc2)cs1)c1cccc(Br)c1`, the inhibition in [7] came out at 18.1%. The pIC50 in [3] is 5.47. The MNTC at 24 h in [4] was > 216 µM. The selectivity ratio in [1] is > 64.5.
Take `CC/C(=N\Nc1nc(-c2ccccc2)c(C)s1)c1cccc(Br)c1`: the pIC50 in series [15] was 6.29; in [3], 5.32. In addition, the inhibition in series [7] is 99.5%. In series [4], the MNTC at 24 h came to 12.5 µM. Also, the selectivity ratio in series [1] was 2.6.
On the same counts, the results for `CC/C(=N\Nc1nc(-c2ccc(Cl)cc2Cl)cs1)c1cccc(Br)c1` are 4.82, 4.23, 99.7%, 54.9 µM and 0.9.
On the same counts, the results for `CC/C(=N\Nc1nc(-c2ccc(F)cc2)cs1)c1cccc(Br)c1` are 4.78, 3.84, 95.8%, 124 µM and 0.8.
As to `CC/C(=N\Nc1nc(-c2ccc(Br)cc2)c(C)s1)c1cccc(Br)c1`, the pIC50 was 5.42 in series [15] and 5.24 in [3]. The inhibition in series [7] is 100%. This molecule registered an MNTC at 24 h in [4] of 20.9 µM. The selectivity ratio in series [1] was 3.6.

In general, inhibition refers to the share of the control response that was lost under treatment. Broadly, the pIC50 is −log10 of the IC50, conventionally taken in molar units.

These data come from ChEMBL document CHEMBL4715737, “New 1,3-thiazole derivatives and their biological and ultrastructural effects on Trypanosoma cruzi” (Eur J Med Chem, 2016).
